Calls of active or inactive are those of the source. The calls are words filed in the database; no cut-off is given here.
Columns and labels:
[1] = Antiproliferative activity against human HCT116 cells after 72 hrs by MTT assay; type: functional, cell-based; settings: HCT-116, 72 h
[2] = test system: AGS; assay: Downregulation of SIRT1 protein level in human AGS cells at 1 and 5 uM after 24 after 24 hrs by Western blot analysis; type: functional, cell-based
[3] = test system: AGS; assay: Induction of apoptosis in human AGS cells after 24 hrs by annexin V-FITC staining-based flow cytometric analysis; type: functional, cell-based
How it was run: (§1)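 AGS cells exposed to compound for 24 h; Annexin V-FITC staining and flow cytometry used to give percentage of apoptotic cells; mean ± S.E. from at least three independent experiments.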

[4] = target: T1, DNA topoisomerase 1 (Homo sapiens) (UniProt P11387); assay: Inhibition of Top1 (unknown origin)-mediated relaxation of pBR322 DNA at 2.5 uM incubated for 30 mins by ethidium bromide staining-based gel electrophoresis assay
T1 sequence (whole entry): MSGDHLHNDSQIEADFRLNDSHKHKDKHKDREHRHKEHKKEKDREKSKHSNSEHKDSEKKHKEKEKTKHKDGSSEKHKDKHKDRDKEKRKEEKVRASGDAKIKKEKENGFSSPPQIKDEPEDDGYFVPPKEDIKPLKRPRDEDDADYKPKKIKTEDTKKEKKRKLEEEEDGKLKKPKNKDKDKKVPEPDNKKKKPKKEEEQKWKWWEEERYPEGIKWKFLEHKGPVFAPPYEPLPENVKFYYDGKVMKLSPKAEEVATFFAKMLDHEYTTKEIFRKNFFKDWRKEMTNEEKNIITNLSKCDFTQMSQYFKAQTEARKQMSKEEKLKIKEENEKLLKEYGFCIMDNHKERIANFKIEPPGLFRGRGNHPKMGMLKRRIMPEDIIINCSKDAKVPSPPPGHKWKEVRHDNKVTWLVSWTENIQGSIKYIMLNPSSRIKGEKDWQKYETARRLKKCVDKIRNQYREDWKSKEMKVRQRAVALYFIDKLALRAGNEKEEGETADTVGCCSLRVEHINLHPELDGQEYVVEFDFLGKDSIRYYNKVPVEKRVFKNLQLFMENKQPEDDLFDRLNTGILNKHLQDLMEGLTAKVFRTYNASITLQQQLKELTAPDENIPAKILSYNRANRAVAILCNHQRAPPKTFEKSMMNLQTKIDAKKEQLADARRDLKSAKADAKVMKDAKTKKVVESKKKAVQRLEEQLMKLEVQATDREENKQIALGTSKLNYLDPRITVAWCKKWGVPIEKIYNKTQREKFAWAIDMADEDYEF
How it was run: (§2)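 Supercoiled pBR322 plasmid treated with Top1 without drug or with compound at 0.5, 2.5 or 10 µM; camptothecin as reference; relaxation assessed by gel electrophoresis.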

[5] = test system: AGS; assay: Increase in intracellular NAD+/NADH ratio in human AGS cells at 5 uM incubated for 5 mins; type: functional, cell-based
[6] = test system: CCRF-CEM; assay: Antiproliferative activity against human CEM cells after 72 hrs by MTT assay; type: functional, cell-based
[7] = test system: AGS; assay: Induction of apoptosis in human AGS cells assessed as necrotic cells at 10 uM after 24 hrs by annexin V-FITC staining-based flow cytometric analysis (Rvb=1.1%); type: functional
[8] = test system: AGS; assay: Induction of apoptosis in human AGS cells assessed as necrotic cells at 5 uM after 24 hrs by annexin V-FITC staining-based flow cytometric analysis (Rvb=1.1%); type: functional
[9] = test system: AGS; assay: Induction of apoptosis in human AGS cells assessed as early apoptotic cells at 5 uM after 24 hrs by annexin V-FITC staining-based flow cytometric analysis (Rvb=9.8%); type: functional; how it was run: as §1
[10] = test system: AGS; assay: Induction of apoptosis in human AGS cells assessed as viable cells at 10 uM after 24 hrs by annexin V-FITC staining-based flow cytometric analysis (Rvb=83.7%); type: functional; settings: read-out: Activity; how it was run: as §1
[11] = test system: K562; assay: Antiproliferative activity against human K562 cells after 72 hrs by MTT assay; type: functional, cell-based; settings: K562, 72 h
[12] = test system: K562; assay: Resistance index, ratio of IC50 for human K562/4 cells to IC50 for human K562 cells; type: functional
[13] = test system: AGS; assay: Induction of apoptosis in human AGS cells assessed as viable cells at 5 uM after 24 hrs by annexin V-FITC staining-based flow cytometric analysis (Rvb=83.7%); type: functional; settings: read-out: Activity; how it was run: as §1
[14] = test system: AGS; assay: Upregulation of acetylated p53 level in human AGS cells at 1 and 5 uM after 24 hrs by Western blot analysis; type: functional, cell-based
[15] = test system: AGS; assay: Induction of apoptosis in human AGS cells assessed as early apoptotic cells at 10 uM after 24 hrs by annexin V-FITC staining-based flow cytometric analysis (Rvb=9.8%); type: functional; how it was run: as §1
[16] = test system: AGS; assay: Downregulation of Bid protein level in human AGS cells after 24 hrs by Western blot analysis; type: functional, cell-based
[17] = target: T1, DNA topoisomerase 1 (Homo sapiens); assay: Inhibition of Top1 (unknown origin)-mediated relaxation of pBR322 DNA at 0.5 uM incubated for 30 mins by ethidium bromide staining-based gel electrophoresis assay; how it was run: as §2
[18] = test system: L1210; assay: Antiproliferative activity against mouse L1210 cells after 72 hrs by MTT assay; settings: L1210, 72 h
[19] = test system: AGS; assay: Induction of apoptosis in human AGS cells assessed as late apoptotic cells at 5 uM after 24 hrs by annexin V-FITC staining-based flow cytometric analysis (Rvb=5.5%); type: functional; how it was run: as §1
[20] = test system: AGS; assay: Upregulation of total p53 level in human AGS cells at 1 and 5 uM after 24 hrs by Western blot analysis; type: cell-based
[21] = test system: AGS; assay: Upregulation of caspase3-directed PARP cleavage in human AGS cells at 5 uM after 24 hrs by Western blot analysis; type: functional, cell-based
[22] = Antiproliferative activity against human K562/4 cells after 72 hrs by MTT assay; type: functional, cell-based; settings: K562/4, 72 h
[23] = test system: AGS; assay: Downregulation of tNOX protein level in human AGS cells at 1 and 5 uM after 24 hrs by Western blot analysis; type: functional, cell-based
[24] = test system: AGS; assay: Induction of apoptosis in human AGS cells assessed as late apoptotic cells at 10 uM after 24 hrs by annexin V-FITC staining-based flow cytometric analysis (Rvb=5.5%); type: functional; how it was run: as §1
[25] = test system: AGS; assay: Upregulation of phosphorylated p53 level in human AGS cells at 1 and 5 uM after 24 hrs by Western blot analysis; type: functional, cell-based
[26] = target: T2, NAD-dependent protein deacetylase sirtuin-1 (Homo sapiens) (UniProt Q96EB6); assay: Inhibition of human recombinant SIRT1 deacetylase activity using Arg-His-Lys-Lys(epsilon-acetyl)-AMC as substrate at 5 uM incubated for 45 mins by fluorescence analysis
T2 sequence (whole entry): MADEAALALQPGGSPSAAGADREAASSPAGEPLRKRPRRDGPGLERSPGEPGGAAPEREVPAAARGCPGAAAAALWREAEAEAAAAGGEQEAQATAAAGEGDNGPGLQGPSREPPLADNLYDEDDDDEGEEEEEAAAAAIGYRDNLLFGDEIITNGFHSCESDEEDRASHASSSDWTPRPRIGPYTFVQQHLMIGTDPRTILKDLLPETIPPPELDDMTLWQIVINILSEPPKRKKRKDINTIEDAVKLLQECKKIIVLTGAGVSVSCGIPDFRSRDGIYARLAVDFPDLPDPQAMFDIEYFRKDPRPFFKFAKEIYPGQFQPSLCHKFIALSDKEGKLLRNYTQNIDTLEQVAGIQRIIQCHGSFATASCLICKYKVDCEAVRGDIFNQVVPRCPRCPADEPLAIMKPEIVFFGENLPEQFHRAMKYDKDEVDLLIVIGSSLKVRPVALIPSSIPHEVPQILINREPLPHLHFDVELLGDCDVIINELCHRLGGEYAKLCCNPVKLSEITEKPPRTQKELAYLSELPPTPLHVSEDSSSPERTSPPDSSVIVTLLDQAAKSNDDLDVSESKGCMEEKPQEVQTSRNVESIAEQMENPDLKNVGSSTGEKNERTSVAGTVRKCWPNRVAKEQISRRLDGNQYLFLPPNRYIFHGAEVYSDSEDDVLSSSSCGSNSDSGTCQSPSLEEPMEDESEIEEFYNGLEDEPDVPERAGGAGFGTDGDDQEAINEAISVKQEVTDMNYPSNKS

[27] = target: DNA topoisomerase 2-alpha (Homo sapiens) (UniProt P11388); assay: Inhibition of Top2 (unknown origin)-mediated relaxation of pBR322 DNA at 0.1 to 2.5 uM incubated for 30 mins by ethidium bromide staining-based gel electrophoresis assay
DNA topoisomerase 2-alpha (Homo sapiens), sequence (P11388 whole entry): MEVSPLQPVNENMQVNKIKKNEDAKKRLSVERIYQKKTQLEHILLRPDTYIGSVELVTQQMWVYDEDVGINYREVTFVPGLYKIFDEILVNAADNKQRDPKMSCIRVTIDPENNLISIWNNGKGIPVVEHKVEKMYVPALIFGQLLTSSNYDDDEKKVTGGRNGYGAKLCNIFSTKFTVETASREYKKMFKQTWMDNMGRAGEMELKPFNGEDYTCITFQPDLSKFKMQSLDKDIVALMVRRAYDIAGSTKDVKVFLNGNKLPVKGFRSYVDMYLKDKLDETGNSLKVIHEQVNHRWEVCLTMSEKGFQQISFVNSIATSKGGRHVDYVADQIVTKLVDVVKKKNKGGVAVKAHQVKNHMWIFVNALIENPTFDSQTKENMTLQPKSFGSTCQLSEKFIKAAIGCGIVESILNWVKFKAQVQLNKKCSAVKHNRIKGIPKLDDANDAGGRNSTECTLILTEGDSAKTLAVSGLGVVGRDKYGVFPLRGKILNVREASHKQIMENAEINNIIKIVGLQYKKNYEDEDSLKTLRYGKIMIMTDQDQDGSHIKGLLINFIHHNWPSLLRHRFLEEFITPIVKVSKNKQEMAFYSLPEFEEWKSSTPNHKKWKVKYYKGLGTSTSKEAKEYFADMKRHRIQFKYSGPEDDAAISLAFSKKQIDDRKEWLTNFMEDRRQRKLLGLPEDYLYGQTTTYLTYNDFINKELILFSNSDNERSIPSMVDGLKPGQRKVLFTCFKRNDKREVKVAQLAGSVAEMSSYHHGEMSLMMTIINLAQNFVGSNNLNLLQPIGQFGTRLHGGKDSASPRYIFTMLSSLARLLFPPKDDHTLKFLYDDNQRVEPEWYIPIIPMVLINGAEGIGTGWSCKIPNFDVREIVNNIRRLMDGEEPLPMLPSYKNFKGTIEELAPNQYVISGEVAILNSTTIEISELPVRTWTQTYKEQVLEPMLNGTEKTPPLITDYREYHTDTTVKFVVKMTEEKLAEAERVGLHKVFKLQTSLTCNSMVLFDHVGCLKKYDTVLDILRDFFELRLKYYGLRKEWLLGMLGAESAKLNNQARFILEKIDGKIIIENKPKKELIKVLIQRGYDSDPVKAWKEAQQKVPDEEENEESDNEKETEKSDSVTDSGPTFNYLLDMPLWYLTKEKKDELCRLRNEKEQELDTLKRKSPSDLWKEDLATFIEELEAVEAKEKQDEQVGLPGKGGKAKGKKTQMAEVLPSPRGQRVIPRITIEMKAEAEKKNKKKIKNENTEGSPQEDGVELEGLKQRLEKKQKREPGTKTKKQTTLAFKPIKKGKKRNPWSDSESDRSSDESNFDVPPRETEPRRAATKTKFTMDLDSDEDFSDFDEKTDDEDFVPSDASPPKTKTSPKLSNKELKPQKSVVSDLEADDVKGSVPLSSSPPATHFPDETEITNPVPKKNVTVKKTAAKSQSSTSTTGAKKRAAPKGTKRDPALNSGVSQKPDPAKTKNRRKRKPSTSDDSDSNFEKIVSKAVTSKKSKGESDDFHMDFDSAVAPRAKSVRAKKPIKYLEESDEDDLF

[28] = test system: HeLa; assay: Antiproliferative activity against human HeLa cells after 72 hrs by MTT assay; type: functional, cell-based

SMILES: N=C(N)NCCNc1c2c(c(NCCNC(=N)N)c3occc13)C(=O)c1ccccc1C2=O
- IC50 [1]: 1.02 µM
- Activity [2]: inactive
- Activity [3]: inactive
- inhibition [4]: Active
- Activity [5]: Active
- IC50 [6]: 9.02 µM
- Activity [7]: 1.5%
- Activity [8]: 1%
- Activity [9]: 8.6%
- viability at 10 µM [10]: 84.9%
- IC50 [11]: 1.65 µM
- Ratio IC50 [12]: 3.98
- viability at 5 µM [13]: 86.3%
- Activity [14]: inactive
- Activity [15]: 10.5%
- Activity [16]: inactive
- inhibition [17]: Active
- IC50 [18]: 5.54 µM
- Activity [19]: 4.2%
- Activity [20]: Not Active
- Activity [21]: inactive
- IC50 [22]: 6.53 µM
- Activity [23]: inactive
- Activity [24]: 3%
- Activity [25]: inactive
- inhibition [26]: inactive
- inhibition [27]: Active
- IC50 [28]: 3.27 µM

— ChEMBL document CHEMBL3745659, “Synthesis and Characterization of 4,11-Diaminoanthra[2,3-b]furan-5,10-diones: Tumor Cell Apoptosis through tNOX-Modulated NAD(+)/NADH Ratio and SIRT1” (J Med Chem, 2015)
